Laboratory results: PubChem BioAssay AID617 (SRMLSC, 2007)

Tested on: E. coli BW25113 ΔtolC growth inhibition, OD615
Test: E. coli ΔtolC antibacterial growth inhibition – strain BW25113 ΔtolC::kan, dose response (AID 617);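 note: growth read after 20 h at 37 °C with compound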
Procedure, shortened: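 Test system: E. coli BW25113 ΔtolC::kan bacteria | Amount: 1:1000 diluted subculture inoculum | Medium: LB plus kanamycin | Timing: 20 h exposure at 37 °C | Signal: Absorbance at 615 nm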

Structure (SMILES)	IC50 [µM]
Clc1ccc(C2=Nn3c(nnc3-c3n[nH]c4c3CCC4)SC2)cc1Cl	11
Cc1nn(-c2nc3ccccc3n2Cc2ccccc2)c2c1C(=O)CC(C)(C)C2	8.51
Cc1ccc(Cn2ccc(NC(=O)c3cc(CC(C)C)on3)n2)cc1	8.54
CCn1cc(Br)c(C(=O)Nc2ccc(C(=O)OC(C)C)cc2)n1	12.3
N#Cc1c(NC(=O)c2ccc(Br)o2)n(-c2ccccc2)c2nc3ccccc3nc12	15.3
CC(C)(C)n1nnnc1C(c1cccs1)N(Cc1ccccc1)Cc1cccnc1 (stereo not given)	8.37
CCOC(=O)c1cc2oc(C)cc2n1CC(=O)OC1CCCCC1	17.6
COc1ccc(NC(=O)c2cc(-c3cc(C)cc(C)c3O)n[nH]2)cc1Cl	1.95
COc1ccc(NS(=O)(=O)c2ccc3c(c2)Cc2ccccc2-3)cn1	10.7
CCc1cccc(NC(=O)c2ccc(NS(=O)(=O)c3c(C)noc3C)cc2)c1	7.16
N#Cc1c(NC(=O)CSc2n[nH]c(Cc3ccccc3)n2)oc(-c2ccccc2)c1-c1ccccc1	7.4
O=C(COn1nnc2ccc(C(F)(F)F)cc21)Nc1nnc(-c2ccccc2)o1	0.64
CCOC(=O)c1cnc(-n2nc(C)cc2C)nc1NC1CCCCC1	0.54
COc1cccc(-c2nnc(NC(=O)c3ccc(S(=O)(=O)N4CCOCC4)cc3)o2)c1	0.99
CCCCCCn1c2c(c(=N)c3c1CCC3)CCC2	10.2
CCN1/C(=C(\O)c2ccccc2)C(=O)c2ccccc2S1(=O)=O	4.56
CCn1cc(C(=O)NCc2ccc3c(c2)OCO3)c(=O)c2cc(F)c(N3CCN(C)CC3)cc21	2.8
Cn1c(C(=O)N2CCN(c3cccc(C(F)(F)F)c3)CC2)cc2sccc21	15.4
O=C(Cn1c(C(=O)NCc2ccco2)cc2sccc21)c1ccccc1	24.6
CC1CCCCN1c1nc(-c2ccncc2)nc2ccccc12 (stereo not given)	12
Cc1cc(NC(=O)c2ccccc2)sc1C	5.59
CCn1cc(C(=O)O)c(=O)c2cc(F)c(N3CCN(C(=O)Nc4ccccc4)CC3)cc21	< 0.2
CCC1CCCCN1C(=O)c1cc(-c2ccc(Cl)c(Cl)c2)on1 (stereo not given)	10.3
CC1(C)CC2CC(C)(CN2C(=O)c2cc(-c3ccccc3O)on2)C1 (stereo not given)	3.42
CCOC(=O)N1CCC(c2cc(=O)n3[nH]c(C)c(-c4ccc(F)cc4)c3n2)CC1	1.68
Cc1ccc(S(=O)(=O)NCCSc2nnnn2-c2cc(C)ccc2C)cc1	13.4
O=C(Nc1cccc(S(=O)(=O)c2cccc(NC(=O)C3CC3)c2)c1)C1CC1	5.25
CCCCc1ccc(Nc2nc(CCC)cc(=O)[nH]2)cc1	14.9

Structure (SMILES)	IC50 [µM]
C=CCc1cc(C)ccc1OCC(O)CN1CCN(c2ccccc2)CC1 (stereo not given)	17
CSCCOC(=O)C1=C(C)NC(=O)CC1c1ccccc1Cl (stereo not given)	22.9
Fc1ccc(Br)cc1C1C=C(c2ccc(Br)s2)Nc2ncnn21 (stereo not given)	5.22
CSc1nc2ccc(NS(=O)(=O)c3ccc4c(c3)OCCO4)cc2s1	2.88
CCOC(=O)c1cccc(NC(=O)c2cc3sccc3n2C)c1	9.82
O=C(O)CCCC(=O)N1CCc2cc(S(=O)(=O)N3CCc4ccccc43)ccc21	10.7
CCCCn1nc(NC(=O)c2cccs2)c2cc3ccccc3nc21	8.28
CCOc1ccc(Nc2cc(C)nc(-n3nc(C)cc3C)n2)cc1	4.19
COc1cccc(NC(=O)Nc2nnc(N3CCCCC3C)s2)c1 (stereo not given)	8.43
CC(C)C1O/C(=N/C(=O)Nc2ccc(Cl)c(Cl)c2)NC1=O (stereo not given)	2.07
Cc1cccc(N2CCN(C(=O)c3ccc(NS(=O)(=O)c4c(C)noc4C)cc3)CC2)c1C	16.2
C=CCn1c(NC(C)c2cc(Cl)ccc2O)nc2ccccc21 (stereo not given)	6.8
COc1ccc(S(=O)(=O)Nc2ccccc2C(=O)NCc2ccco2)cc1Br	9.63
COc1ccc(-n2c(Cc3cccn3C)nnc2SCC(=O)Nc2ccc(C)c(Cl)c2)cc1	14.4
CC(C)N(Cc1nc(-c2ccc(Cl)cc2)no1)C(=O)CCC1CCCC1	15.5
CCCN(CCC)c1nc(NC2CCN(C(=O)OCC)CC2)nc(OC)n1	12.4
O=C(Nc1ccc(N2CCN(C(=O)c3ccco3)CC2)c(Cl)c1)c1cccs1	12.3
O=C1CCCc2nc3nc4ccccc4n3cc21	17
Cc1onc(-c2ccccc2)c1C(=O)Nc1sc2c(c1C#N)CCC2	10.1
O=C(COc1cccc2ccccc12)N1CCN(c2ccccc2)CC1	22.6
CCn1c(N2CCN(C(=O)C34CC5CC(CC(C5)C3)C4)CC2)nc2ccccc21	17.2
Cc1ccc(N(CC(=O)Nc2cccc(C)c2)S(=O)(=O)c2cccc3nonc23)cc1	37
Cc1ccc(-c2nnc(SCC(=O)N3CC(C)CC(C)C3)o2)cc1C (stereo not given)	12.9
Cn1nc(-c2ccc(N3CCOCC3)c(NC(=O)COc3ccccc3)c2)c2ccccc2c1=O	8.7
Cc1cc(C)n(-c2nc(SCC(=O)N3CCCC3)c3c4c(sc3n2)CCCC4)n1	23.9
CCOc1ccccc1-c1nn2c(Cc3ccccc3)nnc2s1	0.76
Oc1c(CN2CCN(c3ccccn3)CC2)cc(Cl)c2cccnc12	11.4
